ChEMBL document CHEMBL3734675, “Synthesis, antimycobacterial and antibacterial activity of fluoroquinolone derivatives containing an 3-alkoxyimino-4-(cyclopropylanimo)methylpyrrolidine moiety” (2015)
In brackets after ≈: the same amount, converted by molar mass.

Experiments:
Assay type in all cases: functional
Enterococcus faecalis [1] = assay: Antibacterial activity against Enterococcus faecalis 14-1 after 18 to 24 hrs by two-fold serial dilution method
Method in brief: (§1)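 Twofold serial dilution in agar media against Gram-positive and Gram-negative strains. Plates incubated at 35 °C for 18–24 h. MIC read as the lowest compound concentration giving complete inhibition of bacterial growth.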

[2] = system: Staphylococcus epidermidis; assay: Antibacterial activity against methicillin-resistant Staphylococcus epidermidis 14-37 after 18 to 24 hrs by two-fold serial dilution method
Method in brief: (§2)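 Agar media, standard twofold serial dilution. MIC is the lowest concentration giving complete inhibition of bacterial growth after incubation at 35 °C for 18–24 h. Ciprofloxacin and levofloxacin were run as comparators.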

Pseudomonas aeruginosa [3] = assay: Antibacterial activity against Pseudomonas aeruginosa 14-16 after 18 to 24 hrs by two-fold serial dilution method; method in brief: as §1
Staphylococcus aureus [4] = assay: Antibacterial activity against methicillin-resistant Staphylococcus aureus 14-5 after 18 to 24 hrs by two-fold serial dilution method; method in brief: as §2
Klebsiella pneumoniae [5] = assay: Antibacterial activity against extended-spectrum beta-lactamase producing Klebsiella pneumoniae 14-17 after 18 to 24 hrs by two-fold serial dilution method; method in brief: as §1
Klebsiella pneumoniae [6] = assay: Antibacterial activity against Klebsiella pneumoniae 14-2 after 18 to 24 hrs by two-fold serial dilution method; method in brief: as §1
Enterococcus faecium [7] = assay: Antibacterial activity against Enterococcus faecium 14-6 after 18 to 24 hrs by two-fold serial dilution method; method in brief: as §1
Klebsiella pneumoniae [8] = assay: Antibacterial activity against Klebsiella pneumoniae 14-4 after 18 to 24 hrs by two-fold serial dilution method; method in brief: as §1
Escherichia coli [9] = assay: Antibacterial activity against Escherichia coli 14-1 after 18 to 24 hrs by two-fold serial dilution method; method in brief: as §1
Streptococcus pneumoniae = assay: Antibacterial activity against methicillin-resistant Streptococcus pneumoniae ATCC 19615 after 18 to 24 hrs by two-fold serial dilution method; method in brief: as §2
Escherichia coli [10] = assay: Antibacterial activity against Escherichia coli 14-2 after 18 to 24 hrs by two-fold serial dilution method; method in brief: as §1
Pseudomonas aeruginosa [11] = assay: Antibacterial activity against Pseudomonas aeruginosa 14-15 after 18 to 24 hrs by two-fold serial dilution method; method in brief: as §1
Staphylococcus aureus [12] = assay: Antibacterial activity against methicillin-sensitive Staphylococcus aureus 14-1 after 18 to 24 hrs by two-fold serial dilution method; method in brief: as §1
[13] = system: Staphylococcus epidermidis; assay: Antibacterial activity against methicillin-resistant Staphylococcus epidermidis 14-22 after 18 to 24 hrs by two-fold serial dilution method; method in brief: as §2
Pseudomonas aeruginosa [14] = assay: Antibacterial activity against Pseudomonas aeruginosa ATCC 27853 after 18 to 24 hrs by two-fold serial dilution method; method in brief: as §1
Staphylococcus aureus [15] = assay: Antibacterial activity against methicillin-resistant Staphylococcus aureus 14-4 after 18 to 24 hrs by two-fold serial dilution method; method in brief: as §2
Klebsiella pneumoniae [16] = assay: Antibacterial activity against Klebsiella pneumoniae 14-3 after 18 to 24 hrs by two-fold serial dilution method; method in brief: as §1
Klebsiella pneumoniae [17] = assay: Antibacterial activity against extended-spectrum beta-lactamase producing Klebsiella pneumoniae 14-19 after 18 to 24 hrs by two-fold serial dilution method; method in brief: as §1
Escherichia coli [18] = assay: Antibacterial activity against Escherichia coli ATCC 25922 after 18 to 24 hrs by two-fold serial dilution method; method in brief: as §1
Staphylococcus aureus [19] = assay: Antibacterial activity against methicillin-sensitive Staphylococcus aureus 14-3 after 18 to 24 hrs by two-fold serial dilution method; method in brief: as §1
[20] = system: Staphylococcus epidermidis; assay: Antibacterial activity against methicillin-sensitive Staphylococcus epidermidis 14-2 after 18 to 24 hrs by two-fold serial dilution method; method in brief: as §1
[21] = system: Staphylococcus epidermidis; assay: Antibacterial activity against methicillin-resistant Staphylococcus epidermidis 14-21 after 18 to 24 hrs by two-fold serial dilution method; method in brief: as §2
Enterococcus faecium [22] = assay: Antibacterial activity against Enterococcus faecium 14-2 after 18 to 24 hrs by two-fold serial dilution method; method in brief: as §1
Pseudomonas aeruginosa [23] = assay: Antibacterial activity against Pseudomonas aeruginosa 14-14 after 18 to 24 hrs by two-fold serial dilution method; method in brief: as §1
Staphylococcus aureus [24] = assay: Antibacterial activity against Staphylococcus aureus CMCC 26003 after 18 to 24 hrs by two-fold serial dilution method; method in brief: as §1
Enterococcus faecium [25] = assay: Antibacterial activity against Enterococcus faecium 14-5 after 18 to 24 hrs by two-fold serial dilution method; method in brief: as §1
Pseudomonas aeruginosa [26] = assay: Antibacterial activity against Pseudomonas aeruginosa 14-9 after 18 to 24 hrs by two-fold serial dilution method; method in brief: as §1
[27] = system: Staphylococcus epidermidis; assay: Antibacterial activity against methicillin-resistant Staphylococcus epidermidis 14-39 after 18 to 24 hrs by two-fold serial dilution method; method in brief: as §2
Klebsiella pneumoniae [28] = assay: Antibacterial activity against Klebsiella pneumoniae 14-1 after 18 to 24 hrs by two-fold serial dilution method; method in brief: as §1
Escherichia coli [29] = assay: Antibacterial activity against extended-spectrum beta-lactamase producing Escherichia coli 14-1 after 18 to 24 hrs by two-fold serial dilution method; method in brief: as §1
Enterococcus faecalis [30] = assay: Antibacterial activity against Enterococcus faecalis 14-2 after 18 to 24 hrs by two-fold serial dilution method; method in brief: as §1
Staphylococcus aureus [31] = assay: Antibacterial activity against methicillin-sensitive Staphylococcus aureus 14-4 after 18 to 24 hrs by two-fold serial dilution method; method in brief: as §1
Escherichia coli [32] = assay: Antibacterial activity against extended-spectrum beta-lactamase producing Escherichia coli 14-2 after 18 to 24 hrs by two-fold serial dilution method; method in brief: as §1
Klebsiella pneumoniae [33] = assay: Antibacterial activity against extended-spectrum beta-lactamase producing Klebsiella pneumoniae 14-18 after 18 to 24 hrs by two-fold serial dilution method; method in brief: as §1
[34] = system: Mycobacterium tuberculosis; assay: Antimycobacterial activity against Mycobacterium tuberculosis H37Rv ATCC 27294 incubated for 7 days by microplate Alamar Blue assay; conditions: H37Rv ATCC 27294, 168 h
Method in brief: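 Fluorescence read-out. MIC is the lowest concentration that reduces fluorescence by at least 90% relative to the mean of replicate bacterium-only controls. Isoniazid and rifampicin were included as reference drugs.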

Structure (SMILES)	MIC (Enterococcus faecalis [1]) [µg/mL]	MIC [2] [µg/mL]	MIC (Pseudomonas aeruginosa [3]) [µg/mL]	MIC (Staphylococcus aureus [4]) [µg/mL]	MIC (Klebsiella pneumoniae [5]) [µg/mL]	MIC (Klebsiella pneumoniae [6]) [µg/mL]	MIC (Enterococcus faecium [7]) [µg/mL]	MIC (Klebsiella pneumoniae [8]) [µg/mL]	MIC (Escherichia coli [9]) [µg/mL]	MIC (Streptococcus pneumoniae) [µg/mL]	MIC (Escherichia coli [10]) [µg/mL]	MIC (Pseudomonas aeruginosa [11]) [µg/mL]	MIC (Staphylococcus aureus [12]) [µg/mL]	MIC [13] [µg/mL]	MIC (Pseudomonas aeruginosa [14]) [µg/mL]	MIC (Staphylococcus aureus [15]) [µg/mL]	MIC (Klebsiella pneumoniae [16]) [µg/mL]	MIC (Klebsiella pneumoniae [17]) [µg/mL]	MIC (Escherichia coli [18]) [µg/mL]	MIC (Staphylococcus aureus [19]) [µg/mL]	also measured
C[C@H]1COc2c(N3C/C(=N/OCc4ccccc4)C(CNC4CC4)C3)c(F)cc3c(=O)c(C(=O)O)cn1c23 (some centres undefined)	16 (≈ 30.7 µM)	2 (≈ 3.84 µM)	32 (≈ 61.5 µM)	4 (≈ 7.68 µM)	32 (≈ 61.5 µM)	64 (≈ 123 µM)	16 (≈ 30.7 µM)	64 (≈ 123 µM)	> 64	0.125 (≈ 0.24 µM)	> 64	64 (≈ 123 µM)	2 (≈ 3.84 µM)	4 (≈ 7.68 µM)	32 (≈ 61.5 µM)	4 (≈ 7.68 µM)	64 (≈ 123 µM)	64 (≈ 123 µM)	1 (≈ 1.92 µM)	0.125 (≈ 0.24 µM)	MIC [20]: 8 µg/mL (≈ 15.4 µM); MIC [21]: 8 µg/mL (≈ 15.4 µM); MIC (Enterococcus faecium [22]): 4 µg/mL (≈ 7.68 µM); MIC (Pseudomonas aeruginosa [23]): 64 µg/mL (≈ 123 µM); MIC (Staphylococcus aureus [24]): < 0.008 µg/mL; MIC (Enterococcus faecium [25]): 8 µg/mL (≈ 15.4 µM); MIC (Pseudomonas aeruginosa [26]): 16 µg/mL (≈ 30.7 µM); MIC [27]: 4 µg/mL (≈ 7.68 µM); MIC (Klebsiella pneumoniae [28]): 32 µg/mL (≈ 61.5 µM); MIC (Escherichia coli [29]): 2 µg/mL (≈ 3.84 µM); MIC (Enterococcus faecalis [30]): 0.5 µg/mL (≈ 0.961 µM); MIC (Staphylococcus aureus [31]): 0.06 µg/mL (≈ 0.115 µM); MIC (Escherichia coli [32]): > 64 µg/mL; MIC (Klebsiella pneumoniae [33]): 32 µg/mL (≈ 61.5 µM)
CO/N=C1/CN(c2nc3c(cc2F)c(=O)c(C(=O)O)cn3[C@@H]2C[C@@H]2F)CC1CNC1CC1 (some centres undefined)	128 (≈ 286 µM)	64 (≈ 143 µM)	32 (≈ 71.5 µM)	8 (≈ 17.9 µM)	32 (≈ 71.5 µM)	64 (≈ 143 µM)	64 (≈ 143 µM)	> 128	> 128	4 (≈ 8.94 µM)	> 128	64 (≈ 143 µM)	8 (≈ 17.9 µM)	16 (≈ 35.8 µM)	8 (≈ 17.9 µM)	> 128	> 128	64 (≈ 143 µM)	4 (≈ 8.94 µM)	8 (≈ 17.9 µM)	MIC [20]: > 128 µg/mL; MIC [21]: 32 µg/mL (≈ 71.5 µM); MIC (Enterococcus faecium [22]): 16 µg/mL (≈ 35.8 µM); MIC (Pseudomonas aeruginosa [23]): 32 µg/mL (≈ 71.5 µM); MIC (Staphylococcus aureus [24]): < 0.008 µg/mL; MIC (Enterococcus faecium [25]): 32 µg/mL (≈ 71.5 µM); MIC (Pseudomonas aeruginosa [26]): 8 µg/mL (≈ 17.9 µM); MIC [27]: 32 µg/mL (≈ 71.5 µM); MIC (Klebsiella pneumoniae [28]): 64 µg/mL (≈ 143 µM); MIC (Escherichia coli [29]): 16 µg/mL (≈ 35.8 µM); MIC (Enterococcus faecalis [30]): 0.5 µg/mL (≈ 1.12 µM); MIC90 [34]: 1.25 µg/mL (≈ 2.79 µM); MIC (Staphylococcus aureus [31]): 16 µg/mL (≈ 35.8 µM); MIC (Escherichia coli [32]): > 128 µg/mL; MIC (Klebsiella pneumoniae [33]): 32 µg/mL (≈ 71.5 µM)
